# Bioassay records from PubChem.
# Only some compounds are listed: those with a hit (about 4.6% of all), similar ones and a draw of the others.
# OX1R antag-1: OX1R (HCRTR1) antagonists, primary screen, fluorescence, CHO/OX1R cells, Fluo-8 calcium, orexin A; Orexin/Hypocretin receptor type 1 (Homo sapiens), O43613; Fluo-8 calcium fluorescence; inhibition, % at 5 µM; 330,000 tested, 0.43% active; AID 434989, 2010;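 active means inhibition above its plate's threshold, mean inhibition of all tested compounds on the plate plus 3 SD, cut at about 37% in these data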;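 further: 0% = orexin A challenge wells and 100% = SB-334867-A antagonist wells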
# Target sequence (O43613 whole entry, looked up): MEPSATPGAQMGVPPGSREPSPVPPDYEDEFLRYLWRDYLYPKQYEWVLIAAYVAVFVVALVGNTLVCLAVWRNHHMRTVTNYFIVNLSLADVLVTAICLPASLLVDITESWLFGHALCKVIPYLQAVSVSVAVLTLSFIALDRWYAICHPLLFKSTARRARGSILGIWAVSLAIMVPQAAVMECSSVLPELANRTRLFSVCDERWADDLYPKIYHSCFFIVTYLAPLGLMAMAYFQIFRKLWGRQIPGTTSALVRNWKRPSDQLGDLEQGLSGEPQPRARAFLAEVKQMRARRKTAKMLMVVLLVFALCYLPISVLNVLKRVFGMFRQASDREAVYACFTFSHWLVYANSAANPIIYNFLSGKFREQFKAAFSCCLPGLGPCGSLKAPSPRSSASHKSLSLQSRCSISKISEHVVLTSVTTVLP
# CHO parental Ca: ATP-evoked calcium signal inhibitors, parental CHO, primary screen, counter-screen for OX1R antagonist project, cell-based, fluorescence, Fluo-8 calcium dye; 330,000 tested, 0.63% active; parental CHO-K1, ATP-induced calcium, Fluo-8 fluorescence; inhibition, % at 5.6 µM;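 active means inhibition above that plate's mean sample inhibition plus 3 SD, cut at about 26% in these data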;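 further: 0% = ATP-challenged DMSO wells and 100% = DMSO wells without ATP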
#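 Assay system: untransfected parental CHO cell line. Also added: ATP agonist challenge. Dosing: one dose, 5.6 µM nominal. Measured by: Fluo-8 fluorescence. Read-out: % inhibition. Benchmarks: ATP wells versus no-ATP DMSO wells. Repeats: no replicates.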
# OX1R antag-2: antagonists of human orexin 1 receptor (OX1R); Orexin/Hypocretin receptor type 1 (Homo sapiens), O43613; OX1R-expressing cells, FRET antagonist read-out; inhibition, % at 6.6 µM; 330,000 tested, 1.8% active; AID 485270, 2010; in the data active means inhibition mostly above about 38%, no sharp cut-off; inactive means mostly below about 40%;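 further: 0% = agonist challenge alone and 100% = reference antagonist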
# GPR7 antagonist: GPR7 receptor antagonists, primary screen, cell-based, fluorescence, single concentration | Neuropeptides B/W receptor type 1 (Homo sapiens), P48145 | GPR7-expressing cells, fluorescence antagonist assay | inhibition, % at 4.4 µM | 290,000 tested, 1.1% active; in the data active means inhibition above about 16%, passing the limit was not always enough;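 further: cells stimulated with the agonist NPW; 0% = agonist with vehicle and 100% = vehicle without agonist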
# TAAR1 antagonist: human TAAR1 antagonists, primary screen, Fluo-8 calcium fluorescence, CHO RD-HGA16 cells. 360,000 tested, 1.5% active. inhibition, % at 3 µM. antagonist;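 active means inhibition above a per-plate cutoff, the mean inhibition of test compounds on that plate plus 3 SD, cut at about 49% in these data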;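 further: 0% = DMSO plus EC80 beta-PEA response and 100% = DMSO alone without agonist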
#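 test system = CHO RD-HGA16 cells bearing hTAAR1 | replication = singlicate | controls = DMSO-only wells and EC80 β-PEA-stimulated wells | reagent = EC80 β-phenethylamine stimulus | read-out basis = percent inhibition of PEA-evoked calcium signal, max/basal emission ratio | schedule = seeding 17-24 h prior, 75-min 37 °C, 30-min RT dye loading | signal = kinetic Fluo-8 calcium fluorescence measurement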
# TAAR1 ag: human TAAR1 agonists, primary screen, Fluo-8 calcium fluorescence, CHO RD-HGA16 cells | Trace amine-associated receptor 1 (Homo sapiens), Q96RJ0 | vehicle wells 0%, saturating PEA agonist 100% | activation, % at 3 µM | 360,000 tested, 0.99% active | AID 624467, 2012;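 active means activation above the mean activation of all test compounds in the run plus 3 SD, cut at about 38% in these data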
#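 Benchmarks: low control DMSO, high control PEA (EC100); System: CHO RD-HGA16 cells carrying human TAAR1 plus Gα16; Detection: Fluo-8 fluorescence, 5 s baseline then 140 s kinetic read; Schedule: 17-24 h plating, Fluo-8 75 min 37 °C, 30 min RT; Read-out basis: % activation from peak over basal fluorescence ratio, DMSO-to-PEA scaled.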
# An asterisk follows results filed as active; · = not tested or not shown.
SMILES,OX1R antag-1,CHO parental Ca,OX1R antag-2,GPR7 antagonist,TAAR1 antagonist,TAAR1 ag
O=C1NC(=O)N(CC2CCCO2)C(=O)/C1=C/c1cccs1 (stereo not drawn),-9.2,-9.7,11.7,7.1,-36.9,4.3
COc1ccc2nc3c(C)n(C)ccc-3c2c1,·,·,·,·,10.0,0.4
Cc1ccc(N2C(=O)NC(=O)/C(=C/C=C/c3ccco3)C2=O)cc1,1.6,-10.2,14.8,-1.8,50.8*,37.2
O=c1[nH]c(=S)[nH]c(O)c1N=Nc1cc2c(cc1[N+](=O)[O-])OCO2,-6.3,1.4,48.1,-9.1,-12.8,12.1
COc1ccc(C(c2nnnn2C(C)(C)C)N2CCC3(CC2)C(=O)NCN3c2ccccc2)cc1 (stereo not drawn),·,·,·,·,-41.7,4.1
COc1cccc(N=Nc2c(O)[nH]c(=S)[nH]c2=O)c1,-9.3,-1.1,69.2*,-8.8,-13.8,-1.5
O=C1NC(=O)C(CCc2ccncc2)(CCc2ccncc2)C(=O)N1CCc1ccccc1,-26.9,-8.8,5.2,-16.1,2.8,9.4
O=[N+]([O-])c1ccc(N2CCCCC2)c2ncccc12,-23.1,-6.3,44.2,-3.3,3.4,-0.2
C=C1C(=O)OC2CC3(C)OC3C3OC3C3=CC(OC3=O)C12 (stereo not drawn),·,·,·,·,7.5,1.8
O=C1c2ccccc2-n2nnnc2C2c3ccccc3-n3nncc3CN12 (stereo not drawn),·,·,·,·,-16.5,0.0
COc1ccccc1CNCCc1ccc(F)cc1,-21.2,-18.9,4.0,-2.6,-8.7,40.5*
O=c1[nH]c(O)c(N=Nc2ccc(S(=O)(=O)N3CCOCC3)cc2)c(=O)[nH]1,5.3,-6.8,43.6,-5.5,-6.6,2.1
COC(=O)C1=C(c2cc3ccccc3o2)C[C@@H]2CC[C@H]1N2C(=O)NCc1cccc2ccccc12,30.7,-14.3,69.0*,·,5.8,7.5
Nc1ccc2ccc3cccc[n+]3c2c1,12.1,37.5*,36.1,1.1,8.2,40.1*
ClCCN(CCCl)c1ccc(-n2cnc3c(Cl)ncnc32)cc1,·,·,·,·,-31.4,0.5
C[n+]1c(-c2ccccc2)c2cc(N)ccc2c2ccc(N)cc21,-1.2,-1.5,51.1*,-11.5,2.1,1.9
CCn1ccnc1CN1CCCC(C(=O)c2cc(C)c(OC)c(C)c2)C1 (stereo not drawn),-17.3,-19.8,21.1,-4.8,-15.7,-0.3
CCN1CCN(C(=O)Cc2c(C)n(C(=O)c3ccc(Cl)cc3)c3ccc(OC)cc23)CC1,-32.9,-17.1,21.6,-0.4,-20.5,3.2
CCC(=O)N1N=C2C3CCN(CC3)C2C1c1ccc(C)cc1 (stereo not drawn),-0.2,-12.9,2.8,-10.6,-12.2,2.9
COC(=O)C1=C(C(=O)OC)C2OC1c1cc3ccccc3cc12,·,·,·,·,58.2*,20.4
COC(=O)C1=C(c2cc3ccccc3o2)C[C@@H]2CC[C@H]1N2C(=O)NCc1ccc(F)cc1,-24.9,-5.8,31.6,·,-7.6,10.8
CCCCn1nnnc1C(CCSC)N1CCC2(CC1)C(=O)NCN2c1ccccc1 (stereo not drawn),·,·,·,·,47.9,10.8
COc1ccc(OC(=O)N(C)C)c(CN(C)C)c1,-22.3,-5.8,20.9,-12.9,-17.8,9.4
O=[N+]([O-])c1ccc(N2CCCNCC2)c2ncccc12,-6.2,-2.9,39.7*,-4.7,8.1,2.6
N=C(N)c1c(O)n(C2CCCCC2)c(=O)n(C2CCCCC2)c1=O,25.9,60.7*,14.6,-26.8,17.6,45.6*
SMILES,OX1R antag-1,CHO parental Ca,OX1R antag-2,GPR7 antagonist,TAAR1 antagonist,TAAR1 ag
COc1cc(OC)c(OC)cc1CNCCc1ccc(F)cc1,·,·,·,13.5,-24.9,5.0
CC(C)c1ccc(C2NCc3ccccc3-n3cccc32)cc1 (stereo not drawn),·,·,·,19.4,62.5*,29.3
O=C1NC(=O)C(CCc2ccncc2)(Cc2ccc3c(c2)OCO3)C(=O)N1CCc1ccccc1 (stereo not drawn),-17.4,-9.2,18.4,3.0,48.7*,18.9
O=[N+]([O-])c1ccc(N2CCOCC2)c2cccnc12,15.5,-1.6,71.0*,-11.8,-10.0,1.8
CC1OC(OC2C=C3CCC4C(CCC5(C)C(c6ccc(=O)oc6)CCC45O)C3(C)CC2)C(O)C(OC2OC(CO)C(O)C(O)C2O)C1O (stereo not drawn),·,·,·,·,2.3,-0.5
CCN(CC)c1ccc(/C=C2/C(=O)NC(=O)N(CC3CCCO3)C2=O)cc1 (stereo not drawn),-9.3,-1.7,38.5,-0.4,13.2,42.3*
C/C(=N\NC(N)=O)c1c(O)n(C)c(=O)n(C)c1=O,-9.6,34.6*,14.2,-15.4,-1.7,3.1
COC(=O)[C@@H]1[C@@H](C(=O)OC)C2(c3ccccc3-c3ccccc32)N(c2ccc(Cl)cc2)N1C#N,-23.2,-14.9,11.9,15.8*,15.1,9.9
O=P(Oc1ccccc1)(Oc1ccccc1)c1ccccc1,-32.4,-18.9,37.5,7.7,-29.7,1.9
CCCCOC(=O)c1ccc(NC(=O)c2c(O)[nH]c(=O)[nH]c2=O)cc1,-19.9,-2.9,20.6,·,-0.1,1.7
CC[N+](C)(CC)CCCCOc1ccc2c(c1)C(=O)c1cc(OCCCC[N+](C)(CC)CC)ccc1-2,-1.1,-16.3,70.7*,-12.5,-24.4,0.7
COC(=O)C1=C(c2ccc3ccccc3c2)C[C@@H]2CC[C@H]1N2C,-9.3,-11.6,17.4,·,-1.0,18.3
COC(=O)C[C@]1(C(=O)OC)CN(C#N)N(c2ccc(Cl)cc2)C12c1ccccc1-c1ccccc12,-8.1,-10.6,-4.8,24.0*,-9.0,7.2
COC1C(OC(=O)c2ccc(C)[nH]2)C(O)C(Oc2ccc3c(O)c(NC(=O)c4ccc(O)c(CC=C(C)C)c4)c(=O)oc3c2Cl)OC1(C)C (stereo not drawn),35.8,32.1*,11.1,13.6,12.4,-1.6
O=C1NC(=O)N(Cc2ccc(F)cc2)C(=O)/C1=C\C=C\c1ccco1,3.5,1.8,3.4,-5.5,29.7,17.1
CCCCCOc1ccc(C)cc1CN(CCCl)CCCl,-31.2,-14.7,4.4,30.1*,-9.7,1.4
Oc1cc(O)cc(/C=C/c2ccc(O)cc2O)c1,9.0,-1.3,5.6,·,·,·
Nc1c(Br)cc([N+](=O)[O-])cc1[N+](=O)[O-],-19.5,-6.5,36.1*,·,18.1,-0.6
FC(F)(F)Oc1ccc(C2NCc3ccccc3-n3cccc32)cc1 (stereo not drawn),-41.8,-19.3,17.3,11.0,15.6,7.5
